Results taken from ChEMBL document CHEMBL3351278, “Pyridine-3-carboxamide-6-yl-ureas as novel inhibitors of bacterial DNA gyrase: structure based design, synthesis, SAR and antimicrobial activity” (Eur J Med Chem, 2014).
In brackets after ≈: the same amount, converted by molar mass.

Columns and labels:
DNA gyrase = DNA gyrase (Escherichia coli, UniProt P0AES4+P0AES6); assay: Inhibition of Escherichia coli GyrB A2B2 subunits assessed reduction in DNA supercoiling activity by malachite green dye based by spectrophotometry; format: protein-complex assay
Outline: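 Inhibition was measured as loss of ATPase activity of the E. coli GyrB enzyme and reported as IC50.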

Enterococcus faecalis = assay: Antibacterial activity against Enterococcus faecalis ATCC 29212 incubated for 24 hrs by broth microdilution method; format: functional; conditions: ATCC 29212, 24 h
Staphylococcus aureus [1] = assay: Antibacterial activity against Staphylococcus aureus ATCC 29213 incubated for 24 hrs by broth microdilution method; format: functional; conditions: ATCC 29213, 24 h
Streptococcus pyogenes [2] = assay: Antibacterial activity against Streptococcus pyogenes ATCC 51339 incubated for 24 hrs by broth microdilution method; format: functional; conditions: ATCC 51339, 24 h
Haemophilus influenzae = assay: Antibacterial activity against Haemophilus influenzae ATCC 49247 incubated for 24 hrs by broth microdilution method; format: functional; conditions: ATCC 49247, 24 h
[3] = Retention time of the compound by HPLC method; format: physicochemical
Staphylococcus aureus [4] = assay: Antibacterial activity against Staphylococcus aureus ATCC 29213 expressing GyrB T173N mutant incubated for 24 hrs by broth microdilution method; format: functional; conditions: ATCC 29213, 24 h
Streptococcus pyogenes [5] = assay: Antibacterial activity against Streptococcus pyogenes ATCC 51339 expressing ParE A53S mutant incubated for 24 hrs by broth microdilution method; format: functional; conditions: ATCC 51339, 24 h
Staphylococcus aureus [6] = assay: Antibacterial activity against Staphylococcus aureus ATCC 29213 expressing GyrB T173N and ParE T167N mutant incubated for 24 hrs by broth microdilution method; format: functional; conditions: ATCC 29213, 24 h
[7] = test system: Staphylococcus epidermidis; assay: Antibacterial activity against Staphylococcus epidermidis ATCC 12228 incubated for 24 hrs by broth microdilution method; format: functional; conditions: ATCC 12228, 24 h
Streptococcus pneumoniae = assay: Antibacterial activity against Streptococcus pneumoniae ATCC 49616 incubated for 24 hrs by broth microdilution method; format: functional; conditions: ATCC 49616, 24 h
Escherichia coli [8] = assay: Antibacterial activity against Escherichia coli ATCC 25922 incubated for 24 hrs by broth microdilution method; format: functional; conditions: ATCC 25922, 24 h
Escherichia coli [9] = assay: Antibacterial activity against Escherichia coli N43 expressing efflux pump mutant incubated for 24 hrs by broth microdilution method; format: functional; conditions: N43, 24 h

| Compound | IC50 (DNA gyrase) [µM] | MIC (Enterococcus faecalis) [µg/mL] | MIC (Staphylococcus aureus [1]) [µg/mL] | MIC (Streptococcus pyogenes [2]) [µg/mL] | MIC (Haemophilus influenzae) [µg/mL] | Retention_time [3] [min] | MIC (Staphylococcus aureus [4]) [µg/mL] | MIC (Streptococcus pyogenes [5]) [µg/mL] | MIC (Staphylococcus aureus [6]) [µg/mL] | MIC [7] [µg/mL] | MIC (Streptococcus pneumoniae) [µg/mL] | MIC (Escherichia coli [8]) [µg/mL] | MIC (Escherichia coli [9]) [µg/mL] |
| --- | --- | --- | --- | --- | --- | --- | --- | --- | --- | --- | --- | --- | --- |
| CCNC(=O)Nc1nc2cc(-c3cccnc3)cc(-c3ccccn3)c2s1 | < 0.75 | < 0.25 | – | – | – | – | – | – | – | – | – | – | – |
| CCNC(=O)Nc1ccc(C(=O)Nc2cccnc2)cn1 | 6 | 256 (≈ 897 µM) | > 256 | 32 (≈ 112 µM) | > 256 | 1.25 | – | – | – | – | – | – | – |
| CCNC(=O)Nc1ccc(C(=O)Nc2ccccc2)cn1 | 7.7 | > 16 | > 64 | > 16 | > 16 | 1.69 | – | – | – | – | – | – | – |
| CCNC(=O)Nc1ccc(C(=O)Nc2cccc(Cl)c2)cn1 | 1.6 | 16 (≈ 50.2 µM) | 16 (≈ 50.2 µM) | 16 (≈ 50.2 µM) | > 64 | 1.84 | > 64 | > 64 | – | – | – | – | – |
| CCNC(=O)Nc1ccc(C(=O)Nc2ccccc2Cl)cn1 | 2.1 | > 64 | > 64 | > 64 | > 64 | 1.7 | – | – | – | – | – | – | – |
| CCNC(=O)Nc1ccc(C(=O)Nc2ccc(Cl)cc2)cn1 | 3.3 | > 64 | > 64 | > 64 | > 64 | 1.83 | – | – | – | – | – | – | – |
| CCNC(=O)Nc1ccc(C(=O)Nc2cccc(F)c2)cn1 | 3 | 32 (≈ 106 µM) | 32 (≈ 106 µM) | 32 (≈ 106 µM) | > 64 | 1.74 | > 64 | > 64 | – | – | – | – | – |
| CCNC(=O)Nc1ccc(C(=O)Nc2cccc(C)c2)cn1 | 3.4 | 32 (≈ 107 µM) | 32 (≈ 107 µM) | 32 (≈ 107 µM) | > 64 | 1.76 | > 64 | > 64 | – | – | – | – | – |
| CCNC(=O)Nc1ccc(C(=O)Nc2cccc(C#N)c2)cn1 | 3.8 | > 64 | > 64 | 32 (≈ 103 µM) | > 64 | 1.69 | – | – | – | – | – | – | – |
| CCNC(=O)Nc1ccc(C(=O)Nc2cccc(C(N)=O)c2)cn1 | 24.5 | > 256 | > 256 | > 256 | > 256 | 1.44 | – | – | – | – | – | – | – |
| CCNC(=O)Nc1ccc(C(=O)Nc2cccc(CC)c2)cn1 | 40.4 | > 256 | > 256 | > 256 | > 256 | 1.84 | – | – | – | – | – | – | – |
| CCNC(=O)Nc1ccc(C(=O)Nc2ccc(OC)c(OC)c2)cn1 | 6.2 | 32 (≈ 92.9 µM) | > 64 | 32 (≈ 92.9 µM) | > 64 | 1.59 | – | > 64 | – | – | – | – | – |
| CCNC(=O)Nc1ccc(C(=O)Nc2cc(Cl)ccc2C)cn1 | 7.5 | > 64 | > 64 | > 64 | > 64 | 1.77 | – | – | – | – | – | – | – |
| CCNC(=O)Nc1ccc(C(=O)Nc2ccncc2)cn1 | 3.5 | 64 (≈ 224 µM) | > 64 | 64 (≈ 224 µM) | > 64 | 1.19 | – | – | – | – | – | – | – |
| CCNC(=O)Nc1ccc(C(=O)Nc2ccnc(C)c2)cn1 | 5.3 | > 64 | > 64 | > 64 | > 64 | 1.24 | – | – | – | – | – | – | – |
| CCNC(=O)Nc1ccc(C(=O)Nc2cc(C(=O)OC)ccn2)cn1 | 14 | > 64 | > 64 | > 64 | > 64 | 1.66 | – | – | – | – | – | – | – |
| CCNC(=O)Nc1ccc(C(=O)Nc2nccs2)cn1 | 0.42 | > 64 | > 64 | > 64 | > 64 | 1.52 | – | – | – | – | – | – | – |
| CCNC(=O)Nc1ccc(C(=O)Nc2ncc(C(=O)O)s2)cn1 | 0.96 | > 64 | > 64 | > 64 | > 64 | 1.43 | – | – | – | – | – | – | – |
| CCNC(=O)Nc1ccc(C(=O)NC2CCCCC2)cn1 | 23.1 | > 64 | > 64 | > 64 | > 64 | 1.67 | – | – | – | – | – | – | – |
| CCNC(=O)Nc1cc(Nc2cccc(C)c2)c(C(=O)Nc2cccc(C)c2)cn1 | 0.099 | 0.5 (≈ 1.24 µM) | 1 (≈ 2.48 µM) | 32 (≈ 79.3 µM) | > 64 | 1.75 | – | – | – | – | – | – | – |

| Compound | IC50 (DNA gyrase) [µM] | MIC (Enterococcus faecalis) [µg/mL] | MIC (Staphylococcus aureus [1]) [µg/mL] | MIC (Streptococcus pyogenes [2]) [µg/mL] | MIC (Haemophilus influenzae) [µg/mL] | Retention_time [3] [min] | MIC (Staphylococcus aureus [4]) [µg/mL] | MIC (Streptococcus pyogenes [5]) [µg/mL] | MIC (Staphylococcus aureus [6]) [µg/mL] | MIC [7] [µg/mL] | MIC (Streptococcus pneumoniae) [µg/mL] | MIC (Escherichia coli [8]) [µg/mL] | MIC (Escherichia coli [9]) [µg/mL] |
| --- | --- | --- | --- | --- | --- | --- | --- | --- | --- | --- | --- | --- | --- |
| CCNC(=O)Nc1cc(Nc2cccc(C)c2)c(C(=O)Nc2nccs2)cn1 | 0.098 | > 64 | > 64 | > 64 | > 64 | 1.51 | – | – | – | – | – | – | – |
| CCNC(=O)Nc1cc(N2CCN(C)CC2)c(C(=O)Nc2cccc(Cl)c2)cn1 | 5.14 | > 64 | > 64 | > 64 | > 64 | 1.36 | – | – | – | – | – | – | – |
| CCNC(=O)Nc1cc(N2CCN(C)CC2)c(C(=O)Nc2cccnc2)cn1 | 5.66 | > 64 | > 64 | > 64 | > 64 | 0.27 | – | – | – | – | – | – | – |
| CCNC(=O)Nc1cc(N2CCN(C)CC2)c(C(=O)Nc2cccc(C)c2)cn1 | 18 | > 64 | > 64 | > 64 | > 64 | 1.26 | – | – | – | – | – | – | – |
| CCNC(=O)Nc1cc(N2CCN(C)CC2)c(C(=O)Nc2nccs2)cn1 | 33.2 | > 64 | > 64 | > 64 | > 64 | 1.18 | – | – | – | – | – | – | – |
| CCNC(=O)Nc1cc(-n2ccnc2)c(C(=O)Nc2cccc(Cl)c2)cn1 | 0.55 | 32 (≈ 83.2 µM) | > 64 | 64 (≈ 166 µM) | > 64 | 1.44 | – | – | – | – | – | – | – |
| CCNC(=O)Nc1cc(-c2cccnc2)c(C(=O)Nc2nccs2)cn1 | 0.56 | 64 (≈ 174 µM) | > 64 | 64 (≈ 174 µM) | > 64 | 1.36 | – | – | – | – | – | – | – |
| CCNC(=O)Nc1cc(-c2cccnc2)c(C(=O)Nc2cccnc2)cn1 | 1.13 | 64 (≈ 177 µM) | > 64 | 64 (≈ 177 µM) | > 64 | 1.12 | – | – | – | – | – | – | – |
| CCNC(=O)Nc1cc(-c2cccnc2)c(C(=O)Nc2cccc(Cl)c2)cn1 | 3.02 | 64 (≈ 162 µM) | > 64 | 64 (≈ 162 µM) | > 64 | 1.6 | – | – | – | – | – | – | – |
| CCNC(=O)Nc1cc(-c2cccnc2)c(C(=O)Nc2cccc(C)c2)cn1 | 7.27 | 64 (≈ 170 µM) | > 64 | > 64 | > 64 | 1.51 | – | – | – | – | – | – | – |
| CCNC(=O)Nc1cc(-c2ccccc2)c(C(=O)Nc2cccc(Cl)c2)cn1 | 0.81 | 4 (≈ 10.1 µM) | > 64 | > 64 | > 64 | 1.88 | – | – | – | – | – | – | – |
| CCNC(=O)Nc1cc(NC2CCCCC2)c(C(=O)Nc2cccc(C)c2)cn1 | 2.12 | > 64 | > 64 | > 64 | > 64 | 1.7 | – | – | – | – | – | – | – |
| CCNC(=O)Nc1cc(NCc2cccnc2)c(C(=O)Nc2cccnc2)cn1 | 0.66 | 8 (≈ 20.4 µM) | > 64 | 8 (≈ 20.4 µM) | > 64 | 1.23 | – | – | – | – | – | – | – |
| CCNC(=O)Nc1cc(NCc2cccnc2)c(C(=O)Nc2ccccc2)cn1 | 4.81 | 2 (≈ 5.12 µM) | > 64 | 8 (≈ 20.5 µM) | > 64 | 1.3 | – | – | – | – | – | – | – |
| CCNC(=O)Nc1cc(Nc2ccccc2)c(C(=O)Nc2cccc(Cl)c2)cn1 | 0.15 | 0.125 (≈ 0.305 µM) | 0.5 (≈ 1.22 µM) | 4 (≈ 9.76 µM) | > 64 | 1.71 | 1 (≈ 2.44 µM) | 32 (≈ 78.1 µM) | > 64 | 0.5 (≈ 1.22 µM) | 1 (≈ 2.44 µM) | > 64 | > 64 |
| CCNC(=O)Nc1cc(Nc2ccccc2)c(C(=O)Nc2ccc(-n3cncn3)nc2)cn1 | 0.15 | 0.25 (≈ 0.564 µM) | > 16 | > 16 | > 64 | 1.54 | – | – | – | – | – | – | – |
| CCNC(=O)Nc1cc(Nc2ccccc2)c(C(=O)NCc2cccnc2)cn1 | 2 | 0.5 (≈ 1.28 µM) | > 16 | 1 (≈ 2.56 µM) | > 64 | 1.24 | – | – | – | – | – | – | – |
| CCNC(=O)Nc1cc(Oc2ccccc2)c(C(=O)Nc2ccccc2)cn1 | 4.9 | > 16 | > 16 | > 16 | > 64 | 1.93 | – | – | – | – | – | – | – |
| CCNC(=O)Nc1cc(Nc2cccnc2)c(C(=O)Nc2cccnc2)cn1 | 0.093 | 0.5 (≈ 1.32 µM) | 8 (≈ 21.2 µM) | 1 (≈ 2.65 µM) | > 64 | 1.38 | – | – | – | – | – | – | – |
| CCNC(=O)Nc1ccc(C(=O)Nc2ccc3c(C)cc(=O)oc3c2)cn1 | 8.4 | > 64 | > 64 | > 64 | > 64 | 1.64 | – | – | – | – | – | – | – |
